Compound activity from PubChem BioAssay.
STAT3 activator – STAT3 signaling activation | U3A cells, IL-6 STAT3-luciferase reporter, luminescence; 100% = signal with IL-6 EC80 alone | activation (% of control), % at 5.6 µM | actives 0.91% (n = 190,000) | AID 871;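 active = activation above the screen-wide mean of compound activation plus 3 SD, cut at about 130% in these data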;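 also: 0% = background luminescence of wells with medium and substrate only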
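system = STAT3-luciferase reporter U3A cells | reagent = IL-6 stimulus at 33 ng/mL final | timing = 1 h compound pre-exposure, 6 h IL-6 stimulation, 37 °C | measured by = luminescence | evaluation = % activation versus median of IL-6-stimulated wells | control set = IL-6-only wells as 100% reference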
NF-kB expr up – raises NF-kB expression in human neuronal cells; AID 1239; fold change at 12.5 µM; actives 1.6% (n = 190,000); NF-kB reporter expression; active compounds read high; in the data active = fold change above about 3.3
STAT3 blocker – inhibitors of IL-6 induced STAT3 signaling. U3A cells, IL-6 STAT3-luciferase reporter, luminescence; host cell line lacks STAT1. actives 0.89% (n = 190,000). inhibition, % at 5.5 µM;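 active = inhibition above the mean inhibition across all screened compounds plus 3 SD, cut at about 44% in these data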;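 also: 0% = DMSO only wells and 100% = 100 µM nifuroxazide control wells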
APP 5'UTR act – APP 5'UTR luciferase reporter activation. SH-SY5Y APP 5'UTR luciferase reporter, luminescence; zero percent = DMSO vehicle wells. activation, % at 2 µM. actives 1% (n = 190,000). AID 1276;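 active = activation above a set limit, based on mean plus 3 SD of controls, cut at about 140% in these data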
STAT1 act – STAT1 signaling activation; NIH 3T3 STAT1-luciferase reporter, IFN-gamma, luminescence; 100% = IFN-gamma alone, no compound; activation (% of control), % at 5.5 µM; actives 2.6% (n = 200,000);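 active = activation above the screen-wide mean activation plus 3 SD, cut at about 130% in these data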;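 also: raw ratio to IFN-gamma control signal so 100% means no change and 0% no light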
STAT1 blocker – inhibitors of IFN-gamma induced STAT1 signaling | actives 0.35% (n = 200,000) | inhibition, % at 5.5 µM | NIH 3T3 STAT1-luciferase reporter, luminescence;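 active = inhibition above a set limit, the mean inhibition across all tested compounds plus 3 SD, cut at about 34% in these data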;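 also: 0% = IFN-gamma with DMSO and 100% = IFN-gamma with 300 µM nifuroxazide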
Starred values were filed as active, the others as inactive. Sampled rows, rich in hits. Any-hit rate of the full collection: about 4.9%.

How did CCOC(=O)/C=C/c1cnn(-c2ccccc2)c1 do in these assays?
STAT3 activator: 96; NF-kB expr up: 2.2; STAT3 blocker: 3; APP 5'UTR act: 51; STAT1 act: 138*; STAT1 blocker: -40

What do the screens show for `CC(c1ccco1)N(C(=O)COc1ccc(Cl)cc1Cl)c1ccccn1` (stereo not given)?
STAT3 activator: 85; NF-kB expr up: 4*; STAT3 blocker: 23; APP 5'UTR act: 197*; STAT1 act: 122; STAT1 blocker: -24

What do the screens show for `CCc1ccc(-c2ccc(C(=O)C(F)(F)F)[nH]2)cc1`?
STAT3 activator: 106; NF-kB expr up: 4.5*; STAT3 blocker: -7; APP 5'UTR act: 179*; STAT1 act: 124; STAT1 blocker: -26

How did O=C(CC(Nc1ccc(Cl)cc1)C(=O)O)c1ccccc1 (stereo not given) do in these assays?
STAT3 activator: 80; NF-kB expr up: 2.4; STAT3 blocker: 27; APP 5'UTR act: 209*; STAT1 act: 147*; STAT1 blocker: -50

Results for O=C(N/N=C/C=C\c1ccccc1[N+](=O)[O-])c1ccncc1 ?
STAT3 activator: 95; NF-kB expr up: 0.91; STAT3 blocker: 10; APP 5'UTR act: -6; STAT1 act: 94; STAT1 blocker: 5

How did COc1ccc(NC(=S)N2CCCN(Cc3cc(C)ccc3C)C2)cc1 do in these assays?
STAT3 activator: 99; NF-kB expr up: 1.4; STAT3 blocker: 12; APP 5'UTR act: 12; STAT1 act: 94; STAT1 blocker: 5

How did O=C(COc1ccccc1)NC1CCSC1=O (stereo not given) do in these assays?
STAT3 activator: 101; NF-kB expr up: 1.1; STAT3 blocker: 5; APP 5'UTR act: -5; STAT1 act: 106; STAT1 blocker: -9

How did COC(=O)CCc1sc(Nc2ccccc2)nc1-c1ccc(OC)cc1 do in these assays?
STAT3 activator: 109; NF-kB expr up: 0.96; STAT3 blocker: -13; APP 5'UTR act: 44; STAT1 act: 138*; STAT1 blocker: -42

How did Cc1ccc(NC2=NC(=S)N(CC#N)C23CCCCC3)cc1 do in these assays?
STAT3 activator: 100; NF-kB expr up: 1; STAT3 blocker: 4; APP 5'UTR act: -14; STAT1 act: 100; STAT1 blocker: 0

Results for Oc1cccc(-c2nc3ccc4ccccc4c3c3c2CCC3)c1 ?
STAT3 activator: 114; NF-kB expr up: 3.8*; STAT3 blocker: -17; APP 5'UTR act: 88; STAT1 act: 142*; STAT1 blocker: -45

How did COc1ccc(C(=O)C2CCCN(Cc3ccc(C#CCCO)cc3)C2)cc1F (stereo not given) do in these assays?
STAT3 activator: 100; NF-kB expr up: 0.79; STAT3 blocker: 2; APP 5'UTR act: -1; STAT1 act: 104; STAT1 blocker: -6

What do the screens show for `CCO[C@H]1OC(C(=O)O)=C[C@@H](c2ccc3c(c2)OCO3)[C@@H]1CCCO`?
NF-kB expr up: 1; APP 5'UTR act: 1; STAT1 act: 103; STAT1 blocker: -1

How did Cc1ccc(/C=N/n2c(-c3cccs3)n[nH]c2=S)cc1 do in these assays?
STAT3 activator: 82; NF-kB expr up: 4.1*; STAT3 blocker: 24; APP 5'UTR act: 5; STAT1 act: 98; STAT1 blocker: 3

What do the screens show for `O=C1C=C(NCCOC23CC4CC(CC(C4)C2)C3)C2(CCCCC2)O1`?
STAT3 activator: 97; NF-kB expr up: 1.1; STAT3 blocker: 9; APP 5'UTR act: 0; STAT1 act: 101; STAT1 blocker: -2

What do the screens show for `CS(=O)(=O)N1N=C(c2cccs2)CC1c1ccccc1F` (stereo not given)?
STAT3 activator: 95; STAT3 blocker: 11; APP 5'UTR act: 3; STAT1 act: 101; STAT1 blocker: -3

How did CCOC(=O)c1ccc(CC2S/C(=C(\C#N)C(C)=O)NC2=O)cc1 (stereo not given) do in these assays?
STAT3 activator: 109; NF-kB expr up: 3.5*; STAT3 blocker: -11; APP 5'UTR act: -12; STAT1 act: 103; STAT1 blocker: -2

What do the screens show for `O=C(NC(=S)Nc1ccccc1N1CCCCC1)c1ccccc1`?
STAT3 activator: 104; NF-kB expr up: 1.4; STAT3 blocker: -1; APP 5'UTR act: 12; STAT1 act: 108; STAT1 blocker: -10

Results for Cc1ccc(C(=O)/C=C\Nc2ccc(C)c(C)c2)cc1 ?
STAT3 activator: 96; NF-kB expr up: 2.4; STAT3 blocker: 6; APP 5'UTR act: 170*; STAT1 act: 136*; STAT1 blocker: -39

What do the screens show for `Cc1cccc2cc(/C=C3\N=C(c4ccccc4)OC3=O)c(N3CCOCC3)nc12`?
STAT3 activator: 101; NF-kB expr up: 1; STAT3 blocker: 3; APP 5'UTR act: 17; STAT1 act: 93; STAT1 blocker: 8

How did Cc1cccc(-c2cc3nc4c(c(N5CCC6(CC5)OCCO6)n3n2)CCCC4)c1 do in these assays?
STAT3 activator: 100; STAT3 blocker: 0; APP 5'UTR act: -18; STAT1 act: 106; STAT1 blocker: -7

Results for CC(C)c1ccc(/C=N/Nc2ccc(C(=O)O)cc2)cc1 ?
STAT3 activator: 29; NF-kB expr up: 1.1; STAT3 blocker: 84*; APP 5'UTR act: 15; STAT1 act: 43; STAT1 blocker: 65*

What do the screens show for `CN(C)c1ccc(-c2nc3ccccn3c2/N=C/c2ccc(Br)cc2)cc1`?
STAT3 activator: 90; NF-kB expr up: 1.8; STAT3 blocker: 14; APP 5'UTR act: 158*; STAT1 act: 134*; STAT1 blocker: -38

How did CC(=O)Nc1ccc(/C=C/c2ccc3c([N+](=O)[O-])cccc3n2)cc1 do in these assays?
STAT3 activator: 96; NF-kB expr up: 1.1; STAT3 blocker: 7; APP 5'UTR act: 65; STAT1 act: 136*; STAT1 blocker: -42

Results for CCC(=O)c1c(OCc2ccccc2)ccc2c(C)cc(=O)oc12 ?
STAT3 activator: 98; NF-kB expr up: 3.4*; STAT3 blocker: 4; APP 5'UTR act: -3; STAT1 act: 100; STAT1 blocker: -2

How did CCNC(=O)CC1C(=O)N(CC)C(=S)N1NC(=O)c1cccnc1 (stereo not given) do in these assays?
STAT3 activator: 107; NF-kB expr up: 1.1; STAT3 blocker: -5; APP 5'UTR act: 16; STAT1 act: 97; STAT1 blocker: 2

What do the screens show for `CCCCOC(=O)Nc1ccc(C(C)C)cc1`?
STAT3 activator: 111; NF-kB expr up: 2.3; STAT3 blocker: -11; APP 5'UTR act: 100; STAT1 act: 130*; STAT1 blocker: -41

Results for Clc1ccc(CON/C=N/c2ncnc3sccc23)c(Cl)c1 ?
STAT3 activator: 81; NF-kB expr up: 0.61; STAT3 blocker: 28; APP 5'UTR act: 11; STAT1 act: 90; STAT1 blocker: 11

Results for Cn1c(=O)oc2cc(S(=O)(=O)N3CCCC(C(=O)Nc4ccccn4)C3)ccc21 (stereo not given) ?
STAT3 activator: 93; NF-kB expr up: 0.98; STAT3 blocker: 13; APP 5'UTR act: 3; STAT1 act: 94; STAT1 blocker: 7
